The source of these data is publication PMC6499389 (European journal of medicinal chemistry, 2019).

Read-outs that look alike come from different tables or passages of the source. Some results are limits rather than exact numbers.

For one assay, the target named is T1, hTopo I (Homo sapiens, UniProt P11387).
T1 sequence (P11387 1-765): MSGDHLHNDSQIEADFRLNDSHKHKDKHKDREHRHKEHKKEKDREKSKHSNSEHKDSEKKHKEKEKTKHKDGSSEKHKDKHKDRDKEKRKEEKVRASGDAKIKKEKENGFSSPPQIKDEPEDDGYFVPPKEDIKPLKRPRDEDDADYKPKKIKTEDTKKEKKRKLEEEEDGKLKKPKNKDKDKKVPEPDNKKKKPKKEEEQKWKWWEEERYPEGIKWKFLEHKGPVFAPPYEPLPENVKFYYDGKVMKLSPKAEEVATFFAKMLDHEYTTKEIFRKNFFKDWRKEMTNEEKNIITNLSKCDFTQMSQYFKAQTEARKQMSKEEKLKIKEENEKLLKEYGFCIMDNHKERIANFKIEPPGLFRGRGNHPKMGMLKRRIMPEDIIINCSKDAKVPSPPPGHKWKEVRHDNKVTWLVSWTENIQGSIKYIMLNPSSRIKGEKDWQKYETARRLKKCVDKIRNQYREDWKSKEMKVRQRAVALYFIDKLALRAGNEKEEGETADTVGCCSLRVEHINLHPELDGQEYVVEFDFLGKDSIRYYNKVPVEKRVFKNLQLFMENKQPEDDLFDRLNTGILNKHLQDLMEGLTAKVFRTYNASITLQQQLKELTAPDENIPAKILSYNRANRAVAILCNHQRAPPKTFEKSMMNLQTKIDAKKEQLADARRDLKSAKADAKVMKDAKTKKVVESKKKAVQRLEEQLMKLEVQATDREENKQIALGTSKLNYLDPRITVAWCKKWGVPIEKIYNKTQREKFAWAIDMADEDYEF
Description: Relaxation assay for hTopo I. In kind it is biochemical. The following applies: for fold lower activity (loss in hTopo I inhibition) than 5a: relative to 5a; for fold lower activity (loss in hTopo I inhibition) than 5a / fold lower activity (loss in hTopo I inhibition) than 217: from relaxation assay IC50; for fold lower activity (loss in hTopo I inhibition) than 217: relative to 217. The method in brief: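 Supercoiled pBR322 (0.3 μg) was relaxed by 1 unit of commercial human Topo I. Buffer: 50 mM Tris-HCl pH 7.5, 100 mM NaCl, 10 mM MgCl2, 1 mM DTT, 50 μg/ml BSA, plus varied test compound concentrations. Incubation was 15 min at 37°C, stopped with 25 mM EDTA. Products ran on 1.2% agarose, 2 V/cm, 15 h, TAE, then were ethidium-stained and imaged. IC50 came from band quantification.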

The subject of assay [1] is colon cancer (HT-29) xenograft. The following applies: HT-29 xenograft model, mice; cited from earlier work.
Assay [2] has as its system 27-bp sequence d(CCTTACGTGCATAGTCATTCATGACCG) of dsDNA. Description: DNA binding assay. As to conditions: compound 25 μM.
In assay [3] the test system is calf thymus DNA (Ct-DNA). Description: DNA binding assay. The following applies: several ratios of DNA to FQ.
The test system of assay [4] is calf thymus DNA (Ct-DNA). As to conditions: ref Previous studies; cited from earlier work.

On to `NC[C@@H]1CCN(c2ccc3c(=O)c(C(=O)O)cn(Cc4ccc(-c5ccccc5)cc4)c3c2)C1` [086B/6a, (S)-1-([1,1′-biphenyl]-4-ylmethyl)-7-(3-(aminomethyl)pyrrolidin-1-yl)-4-oxo-1,4-dihydroquinoline-3-carboxylic acid], for which the “fold lower activity (loss in hTopo I inhibition) than 5a” value at hTopo I is recorded as about 4 fold. The “fold lower activity than its cognate C6-fluorine analog 7a” value on hTopo I (relative to 7a as printed) was found to be 4 fold.

On to `O=C(O)c1cn(Cc2ccc(-c3ccccc3)cc2)c2cc(N3CC4CNCC4C3)c(F)cc2c1=O` (stereo not drawn) [089/5l, 1-([1,1′-biphenyl]-4-ylmethyl)-6-fluoro-7-(hexahydropyrrolo[3,4-c]pyrrol-2(1H)-yl)-4-oxo-1,4-dihydroquinoline-3-carboxylic acid], for which, at hTopo I, the “fold lower activity (loss in hTopo I inhibition) than 5a” value came out at 2 fold.

With `O=C(O)c1cn(Cc2ccc(-c3ccccc3)cc2)c2cc(N3C[C@H]4CCNC[C@H]4C3)c(F)cc2c1=O` [091/5k, 1-([1,1′-biphenyl]-4-ylmethyl)-6-fluoro-7-((3aS,7aS)-hexahydro-1H-pyrrolo[3,4-c]pyridin-2(3H)-yl)-4-oxo-1,4-dihydroquinoline-3-carboxylic acid], the “fold lower activity (loss in hTopo I inhibition) than 5a” value at hTopo I is 4 fold. Further, the “fold more active than 5f” value on hTopo I (relative to C7 N-methyl AMP analog 5f) is on record as about 3 fold.

For the molecule `N[C@@H]1CCN(c2cc3c(cc2F)c(=O)c(C(=O)O)cn3Cc2ccc(-c3ccccc3)cc2)C1` [117/5g, (R)-1-([1,1′-biphenyl]-4-ylmethyl)-7-(3-aminopyrrolidin-1-yl)-6-fluoro-4-oxo-1,4-dihydroquinoline-3-carboxylic acid], on hTopo I, the “fold lower activity (loss in hTopo I inhibition) than 5a” value turned out to be 4 fold.

In the case of `CN[C@@H]1CCN(c2cc3c(cc2F)c(=O)c(C(=O)O)cn3Cc2ccc(-c3ccccc3)cc2)C1` [118/5h, (R)-1-([1,1′-biphenyl]-4-ylmethyl)-6-fluoro-7-(3-(methylamino)pyrrolidin-1-yl)-4-oxo-1,4-dihydroquinoline-3-carboxylic acid], the “fold lower activity (loss in hTopo I inhibition) than 5a” value on hTopo I is 2 fold.

In the case of `COc1c(N2CC[C@@H](N)C2)c(F)cc2c(=O)c(C(=O)O)cn(Cc3ccc(-c4ccccc4)cc3)c12` [226/4d, (R)-1-([1,1′-biphenyl]-4-ylmethyl)-7-(3-aminopyrrolidin-1-yl)-6-fluoro-8-methoxy-4-oxo-1,4-dihydroquinoline-3-carboxylic acid], the “fold lower activity (loss in hTopo I inhibition) than 217” value on hTopo I is reported as “more than 3 fold”.

For the molecule `CN[C@@H]1CCN(c2c(F)cc3c(=O)c(C(=O)O)cn(Cc4ccc(-c5ccccc5)cc4)c3c2OC)C1` [228/4e, (R)-1-([1,1′-biphenyl]-4-ylmethyl)-6-fluoro-8-methoxy-7-(3-(methylamino)pyrrolidin-1-yl)-4-oxo-1,4-dihydroquinoline-3-carboxylic acid], the “fold lower activity (loss in hTopo I inhibition) than 217” value on hTopo I is recorded as “about 2 fold”.

With `CNC(=O)c1cn(Cc2ccc(-c3ccccc3)cc2)c2c(OC)c(N3CC[C@@H](CN)C3)c(F)cc2c1=O` [242/3a, (S)-1-([1,1′-biphenyl]-4-ylmethyl)-7-(3-(aminomethyl)pyrrolidin-1-yl)-6-fluoro-8-methoxy-N-methyl-4-oxo-1,4-dihydroquinoline-3-carboxamide], the “fold lower activity (loss in hTopo I inhibition) than 217” value on hTopo I is reported as 3- to 7 fold.

`COc1c(N2CC[C@@H](CN)C2)c(F)cc2c(=O)c(C(N)=O)cn(Cc3ccc(-c4ccccc4)cc3)c12` [251/3b, (S)-1-([1,1′-biphenyl]-4-ylmethyl)-7-(3-(aminomethyl)pyrrolidin-1-yl)-6-fluoro-8-methoxy-4-oxo-1,4-dihydroquinoline-3-carboxamide]: the “fold lower activity (loss in hTopo I inhibition) than 217” value on hTopo I is recorded as 3- to 7 fold.

`COc1c(N2CC[C@@H](CN)C2)c(F)cc2c(=O)c(C(=O)O)cn(Cc3ccc(-c4ccc(F)cc4)cc3)c12` [277/7c, (S)-7-(3-(aminomethyl)pyrrolidin-1-yl)-6-fluoro-1-((4′-fluoro-[1,1′-biphenyl]-4-yl)methyl)-8-methoxy-4-oxo-1,4-dihydroquinoline-3-carboxylic acid]: the “fold lower activity (loss in hTopo I inhibition) than 217” value on hTopo I stood at 2 fold.

Turning to `COc1c(N2CC[C@@H](CN)C2)c(F)cc2c(=O)c(C(=O)O)cn(Cc3ccc(-n4cccn4)cc3)c12` [292B/7a, (S)-1-(4-(1H-pyrazol-1-yl)benzyl)-7-(3-(aminomethyl)pyrrolidin-1-yl)-6-fluoro-8-methoxy-4-oxo-1,4-dihydroquinoline-3-carboxylic acid], the “fold lower activity (loss in hTopo I inhibition) than 217” value at hTopo I is at least 7 fold.

On to `COc1c(N2CC[C@@H](CN)C2)c(F)cc2c(=O)c(C(=O)O)cn(Cc3cc(-c4ccccc4)no3)c12` [294B/7b, (S)-7-(3-(aminomethyl)pyrrolidin-1-yl)-6-fluoro-8-methoxy-4-oxo-1-((3-phenylisoxazol-5-yl)methyl)-1,4-dihydroquinoline-3-carboxylic acid], for which the “fold lower activity (loss in hTopo I inhibition) than 217” value at hTopo I is recorded as at least 7 fold.

Broadly, the IC50 is the point on the concentration scale where inhibition reaches its midpoint. `O=C(O)c1cn(Cc2ccc(-n3cccn3)cc2)c2cc(NC[C@@H]3CCNC3)c(F)cc2c1=O` [298B/9e, (R)-1-(4-(1H-pyrazol-1-yl)benzyl)-6-fluoro-4-oxo-7-((pyrrolidin-3-ylmethyl)amino)-1,4-dihydroquinoline-3-carboxylic acid] registered a concentration for half-maximal inhibition (IC50) against hTopo I of over 200 µM.

As for `O=C(O)c1cn(Cc2ccc(-n3cccn3)cc2)c2cc(N3C[C@H]4CCNC[C@H]4C3)c(F)cc2c1=O` [300B/9c, 1-(4-(1H-pyrazol-1-yl)benzyl)-6-fluoro-7-((3aS,7aS)-hexahydro-1H-pyrrolo[3,4-c]pyridin-2(3H)-yl)-4-oxo-1,4-dihydroquinoline-3-carboxylic acid], the “fold improvement of hTopo I inhibition compared to 9a” value on hTopo I (relative to 9a) came to 2 fold.

Consider `COc1c(N2CC[C@@H](CN)C2)c(F)cc2c(=O)c(C(=O)O)cn(Cc3ccc(-c4ccccc4)cc3)c12` [Compound 217], for which the “inhibition of proliferation of colon cancer in vivo” value in assay [1] is “inhibited the proliferation of colon cancer in vivo as well as fluorouracil”. Further, the “bathochromic shift upon addition of 27-bp dsDNA” value in assay [2] is given as “a bathochromic shift was not observed”. The “fluorescence quenching upon addition of 27-bp dsDNA” value in assay [2] (dsDNA 0–200 μM, n=3) is “quenched in a concentration-dependent manner”. Moreover, the “fluorescence quenching upon addition of Ct-DNA” value with calf thymus DNA (Ct-DNA) [3] is listed as “Modest fluorescence quenching”. For the same molecule, the “bathochromic shift upon addition of Ct-DNA” value with calf thymus DNA (Ct-DNA) [3] (fluoroquinolone 25 μM, Ct-DNA 0 or 400 μM) is listed as “no bathochromic shift was observed”.

In the case of `COc1c(N2CC[C@@H](CN)C2)c(F)cc2c(=O)c(C(=O)O)cn(Cc3ccc4ccccc4c3)c12` [Compound 227], the “inhibition of proliferation of colon cancer in vivo” value in assay [1] is “exhibited activity but was not as effective as 217”.

Consider `CCn1cc(C(=O)O)c(=O)c2cc(F)c(N3CCNCC3)cc21` [Norfloxacin], for which, in the assay with calf thymus DNA (Ct-DNA) [4], the “bathochromic shift upon addition of Ct-DNA” value is recorded as “an observed bathochromic shift” and the “fluorescence quenching upon addition of Ct-DNA” value is on record as “significant quenching”.
